Screens deposited in PubChem by several laboratories.
In the library only some 3.4% were active in any assay of this set; here they are far more common.
p97 inhibitor: inhibitors of human p97 ATPase; P55072; actives 0.42% (n = 220,000); inhibition, % at 8 µM; recombinant p97 ATPase, Kinase-Glo ATP luminescence, 3 h; AID 1481; in the data active = inhibition above about 15%;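 note: 0% = DMSO vehicle and 100% = wells lacking enzyme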
DTT redox prof: compounds producing H2O2 with reducing agent – biochemical, NIH compound library profiling, artefact control for MLSCN library redox annotation, primary screen; DTT-dependent redox cycling H2O2, phenol red/HRP absorbance; 100% = 100 µM peroxide control, 0% = buffer; activation, % at 10 µM; actives 0.03% (n = 200,000); AID 878;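 active = activation of at least 50% relative to the plate's high and low controls in the primary single-dose screen; inactive = activation below 50%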;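 note: compound incubated with DTT at 0.8 mM final as the reducing agent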
KCC2 mod: KCC2 (human) Cl- transport modulation; KCC2 cells, thallium flux FluoZin-2 fluorescence; B-score of Tl+ flux slope (higher = more flux/activation; lower = inhibition) at 10 µM; actives 2.2% (n = 190,000); AID 1456;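 active = thallium flux slope and its plate-corrected score both differing from the plate sample mean at a set confidence after two filtering rounds, in either direction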;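 note: slope of fluorescence scaled to starting intensity during 10 to 20 s after thallium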
Mdm2 ligase inh: Mdm2 E3 ligase (human) inhibition | Q00987 | cell-based MDM2 ubiquitination luciferase reporter, 2 h; 0 = plate control, 100 = twice control, blank-subtracted | signal enhancement, % at 5 µM | actives 0.11% (n = 210,000) | AID 1230;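 active = signal enhancement of 30% or more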;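 note: luminescence tracks abundance of the self-degrading MDM2-luciferase fusion protein; higher signal means inhibition of MDM2 E3 ligase activity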
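Assay system: mammalian cells stably expressing self-ubiquitinating, self-degrading MDM2 E3–luciferase fusion. Quantity: 2000 cells in each well. Medium: DMEM culture medium. Compound dosing: single-point 5 µM. Timing: cell settling 4 h, compound treatment 2 h, both 37 °C. Technique: luciferase luminescence. Read-out basis: percent signal gain over controls, blank-subtracted. Benchmarks: plate controls and plate blanks.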
PKD1 inh: blocks activity of human protein kinase D1; PKD1 kinase fluorescence polarization assay; AID 797; Q15139; inhibition, % (concentration not given with the values); actives 0.056% (n = 200,000); in the data active = inhibition above about 50%
ROMK primary: human ROMK K+ channel modulation, primary screen; Tet-inducible ROMK, thallium flux fluorescence; actives lie on both sides; B-score at 10 µM; P48048; actives 2% (n = 130,000);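 active = signal ratio slope over the read window, or its plate-corrected B-score, at least 3 SD from the plate mean, either direction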;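 note: B-score of the F/F0 ratio slope over 7 to 12 s after thallium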
Starred values were filed as active, the others as inactive; i = inactive; · = no result given.

SMILES	p97 inhibitor	DTT redox prof	KCC2 mod	Mdm2 ligase inh	PKD1 inh	ROMK primary
Cc1ccc(S(=O)(=O)NC(C)C(=O)NC2CCCCCC2)cc1 (centres undefined)	-3	1	0.0074	0	-5	0.0046
CCN=C1S/C(=C\c2ccc(Sc3ccc(Cl)cc3)o2)C(=O)N1CC	-1	1	-0.083	-24	-4	·
O=C(c1ccc2c(=O)n(C3CCCC3)c(=S)[nH]c2c1)N1CCc2ccccc21	3	1	17*	-32	-3	·
O=Cc1[nH]c2ccccc2c1N(C(=O)CCl)c1ccc([N+](=O)[O-])cc1	13	·	-0.068	-3	·	-2*
O=C(NNC(=S)NC1CCCCC1)c1sc2ccccc2c1Cl	-1	0	1.9	-5	-5	1.2
CCC(C)n1c(=S)[nH]c2c(sc3ccc([N+](=O)[O-])cc32)c1=O (centres undefined)	0	0	53*	-8	10	5.3*
CC(C)N(C(=O)CSc1ncnc2sc(-c3ccccc3)cc12)C(C)C	-1	0	7.1*	-20	-7	1.3
CCN1CCN(S(=O)(=O)c2cccc(S(=O)(=O)N3CCOCC3)c2)CC1	3	0	-0.0041	16	-1	0.13
O=C(Nc1nc(-c2ccccc2)cs1)c1ccc2c(=O)n3c(nc2c1)CCCCC3	5	0	-0.72	-1	-9	0.0006
O=C(Oc1ccc(-c2csnn2)cc1)C1CC1	8	·	0.48	-11	·	·
Cc1cc(C)nc(Sc2ncnc3sc4c(c23)CCC4)n1	-1	0	7.6*	6	-3	·
Cc1ccc(C(=O)NC(=S)Nc2ccccc2C(F)(F)F)cc1C	-4	1	·	-3	-24	·
CCOC(=O)N/N=C/c1c(F)cccc1F	6	-1	-0.14	-4	-1	-0.44
CN(C)c1nc(C#N)nc(N2CCOCC2)n1	-2	2	0.0065	-16	-1	·
CC1(C)Cc2c(sc3[nH]c(=S)n(Cc4ccccc4)c(=O)c23)CO1	-1	-3	81*	·	-10	·
COc1ccc(/C=N/NC(=O)c2cccc(OC(F)(F)C(F)F)c2)c(OC)c1OC	4	0	-1.3	12	1	-1.2
Cc1cccc(CN2CCN(C(=O)c3ccccc3F)CC2)c1	-2	1	-1	7	0	6.2*
CCC(C)(C)n1nnnc1C(c1cc2ccc(OC)cc2[nH]c1=O)N1CCc2ccccc21 (centres undefined)	5	2	1.1	-12	-4	·
O=C(CSc1nnc(SCC(=O)c2ccco2)s1)c1ccco1	3	0	-1.3	-31	11	0.7
COc1cc2c(cc1OC)CN(C(=O)c1ccco1)CC2	-3	1	0.11	35*	-2	0.07
COc1ccc(/C=C/C(=O)NC(=S)Nc2ccc(C(=O)O)cc2)cc1	-2	0	-0.81	-6	-4	0.68
COc1ccc(C)cc1NC(=O)NCCC1=CCCCC1	-7	2	·	-15	3	·
Oc1ccc(/C=N/NC(=S)Nc2cccnc2)cc1O	7	·	0.45	-15	0	0.44
Cc1cc(C)c2nc(SC(C)C(=O)NCC(=O)Nc3ccc(F)c(F)c3F)cc(C)c2c1 (centres undefined)	0	1	12*	-8	-3	·
COCCCNc1c2c3c(cccc3[nH]c1=O)C(=O)c1ccccc1-2	-6	0	i	-7	110*	·
SMILES	p97 inhibitor	DTT redox prof	KCC2 mod	Mdm2 ligase inh	PKD1 inh	ROMK primary
O=C1CCC(=O)N1c1nc2n(n1)C(c1ccccc1)C=C(c1ccc(Br)cc1)N2 (centres undefined)	5	-2	·	-3	4	-4*
S=c1[nH]c(-c2ccc(Cl)cc2)cs1	4	0	55*	-5	6	17*
Cc1cccc2cc(/C=C3\N=C(c4ccccc4)OC3=O)c(N3CCOCC3)nc12	-3	-1	·	16	-7	-5*
O=C(N/N=C/c1ccccn1)c1ccc(Br)cc1	1	0	4.2*	-8	6	·
COc1cccc(-c2nnc(NC(C)=O)o2)c1	·	·	-0.011	7	·	·
COc1cc2c(cc1OC)CN(C(=O)c1ccc(Br)o1)CC2	5	·	0.47	2	·	·
Cc1ccc(C(=O)CCC(=O)Nc2ccc(Cl)c(S(=O)(=O)Nc3cccc(Cl)c3)c2)cc1	-1	-1	-2.4	-7	11	-0.33
Cc1ccc(NS(=O)(=O)c2ccc(Cl)s2)cc1S(=O)(=O)N(C)C	4	0	-0.019	1	-4	·
CCCCN(CC)S(=O)(=O)c1ccc2c(c1)CCCN2C(C)=O	-2	1	-0.56	-3	-4	0.081
CCOc1ccccc1NC(=S)Nc1ccc2cn[nH]c2c1	-1	·	-0.43	·	·	·
CCc1cc(C(=O)NNC(=S)Nc2cccc(C)c2)cs1	-5	0	9.3*	-10	0	·
COc1cccc(-c2nnc(Nc3nc4c(F)cccc4s3)o2)c1	-1	10	39*	-51	-4	9.4*
CN(Cc1ccccc1)C(=O)CN(c1ccc(F)cc1)S(=O)(=O)c1ccc2c(c1)OCCO2	1	1	-2.1	·	4	·
COC(=O)C(C)N(C(=O)c1cccc2ccccc12)c1c(C)cccc1C (centres undefined)	-5	-4	-3.7*	-9	-1	·
Oc1[nH]c2ccccc2c1N=Nc1nc2ccccc2s1	10	0	6*	-46	-5	0.37
O=C(NNC(=S)NC1CCCCC1)c1cccs1	-5	-1	-1	12	2	0.33
Cc1ccc(C2C(C#N)=C(N)SC(N)=C2C#N)o1	15*	3	-0.76	1	-1	·
CC(C)NC(=S)N/N=C/c1cc(Br)ccc1O	4	1	5.9*	-11	-9	-0.94
Nc1nc(-c2ccco2)c(-c2ccco2)s1	20*	3	-0.066	-16	-12	·
FC(F)(F)c1cnc(NNC(=S)Nc2ccc(Cl)cc2)c(Cl)c1	3	0	30*	-6	6	1.2
O=C(Nc1ccccc1N1CCCCC1)c1ccc(-c2cccc(Cl)c2)o1	2	2	0.75	-5	-3	0.82
CCn1c(=S)[nH]c2nc3c(cc2c1=O)CCCC3	1	2	42*	-20	3	·
O=C1c2ccccc2-c2onc3ccc(NCCCn4ccnc4)c1c23	-13	0	-1	-4	94*	-1.1
S=C(Nc1ccc(Cl)cc1Cl)Nc1ccccc1Oc1ccccc1	2	2	25*	-6	-7	·
FC(F)(F)c1nc(=S)c2ccccc2[nH]1	-1	1	32*	-15	-3	0.71
CCC(C)(C)c1ccc(OCCCC[n+]2ccccc2)c(C(C)(C)CC)c1	0	0	-0.01	-15	-6	-3.7*
O=C(NC(=S)Nc1cccc(Cl)c1N1CCCC1)c1ccc(-c2cccc([N+](=O)[O-])c2)o1	4	0	3*	-13	-15	·
